Measurements pooled from the literature.
Each line is one published result; the experiments were not run side by side.
Target: Dual specificity mitogen-activated protein kinase kinase 1 (MAP2K1, Homo sapiens, UniProt Q02750)

Compound	test	conditions	remaining binding [%]
COc1ccc2c(c1)O[C@@H](c1ccc(OC)c(OC)c1)C[C@H]2NC(=O)C1(c2ccc3c(c2)OC(F)(F)O3)CC1	cell-free assay, competition with immobilised ligand	1 µM	86
CNC(=O)c1cc(Oc2ccc(NC(=O)Nc3ccc(Cl)c(C(F)(F)F)c3)cc2)ccn1	cell-free assay, competition with immobilised ligand	0.1 µM	100
C=CC(=O)N1CCC(C(=O)NCC(=O)N2CCN(c3nc(-c4cnc(N)nc4C(F)F)nc(N4CCOCC4)n3)CC2)CC1	binding, competition with immobilised ligand	1 µM	69
FC(F)(F)Oc1cccc(-c2cnc3ccc(-c4ccncc4)nn23)c1	cell-free assay, competition with immobilised ligand	5 µM	70
COC(=O)Nc1nc2cc(C(=O)c3ccccc3)ccc2[nH]1	cell-free assay, competition with immobilised ligand	0.1 µM	100
COc1ccc2cc(OCC3(C(=O)O)CN(C(=O)c4ccc(F)cc4)C3)ccc2c1	cell-free assay, competition with immobilised ligand	1 µM	100
C[C@@H]1CCN(c2nccc(-c3cnn4ncccc34)n2)C1	binding, competition with immobilised ligand	1 µM	75
O=C(NCC1CCOCC1)c1n[nH]cc1NC(=O)c1c(F)cccc1F	binding, competition with immobilised ligand	1 µM	100
Cc1cnc(Nc2ccc(C(=O)N3CCC(N4CCCC4)CC3)cc2)nc1-c1cc2ccccc2s1	binding, competition with immobilised ligand	1 µM	25
N[C@@H]1CCN(c2nccc(-c3cnn4ncccc34)n2)C1	binding	1 µM	100
O=C(c1ccc(Nc2ncc(Cl)c(-c3cc4ccccc4s3)n2)cc1)N1CCC(N2CCCC2)CC1	binding, competition with immobilised ligand	1 µM	21
CCCOc1ccc([C@@H]2[C@@H](C(=O)O)[C@H](c3ccc4c(c3)OCO4)CN2CC(=O)Nc2c(CC)cccc2CC)cc1	cell-free assay, competition with immobilised ligand	1 µM	93
CS(=O)(=O)CCNCc1ccc(-c2ccc3ncnc(Nc4ccc(OCc5cccc(F)c5)c(Cl)c4)c3c2)o1	cell-free assay, competition with immobilised ligand	0.1 µM	95
C[C@@H](c1ccc(-n2cnc3c(N)ncnc32)cc1)N1CCc2nn(C)c(Cc3ccccc3)c2C1=O	binding, competition with immobilised ligand	0.1 µM	89
CC(=O)Nc1c(C(C)=O)c(=O)n(C)c2nc(-c3ccc(Cl)cc3Cl)c(-c3ccc(Cl)cc3)cc12	cell-free assay, competition with immobilised ligand	1 µM	100
COc1cnc(Nc2cccc(S(N)(=O)=O)c2)nc1N1CCN(c2ccccc2)C(=O)C1	binding, competition with immobilised ligand	1 µM	91

Compound	test	conditions	remaining binding [%]
O=C(NCCCN1CCOCC1)c1ccc(Nc2nccc(-c3cc4ccccc4s3)n2)cc1	binding, competition with immobilised ligand	1 µM	75
Cc1ccc(NC(=O)c2ccc(CN3CCN(C)CC3)cc2)cc1Nc1nccc(-c2cccnc2)n1	cell-free assay, competition with immobilised ligand	0.1 µM	95
CN(C)c1ncnc(-c2ccc3nc(Nc4cc(CN5CCN(C(=O)CC(F)(F)F)CC5)ccn4)[nH]c3c2)c1Cl	cell-free assay, competition with immobilised ligand	1 µM	78
Cc1c(-c2ccccc2)oc2c(C(=O)OCCN3CCCCC3)cccc2c1=O	cell-free assay, competition with immobilised ligand	10 µM	95
COc1cnc(Nc2cccc(S(N)(=O)=O)c2)nc1N1CCN(c2ccccc2)CC1	binding, competition with immobilised ligand	1 µM	90
C[C@@H]1CN(c2ccc3ncc(-c4ccc5[nH]nc(C6CC6)c5c4)n3n2)C[C@H](C)O1	binding, competition with immobilised ligand	50 nM	80
CN(CCCC(F)(F)F)c1nccc(-c2cnn3ncccc23)n1	binding, competition with immobilised ligand	1 µM	99
O=C(N1CCS(=O)(=O)CC1)N1C[C@H](c2ccc(OC(F)(F)F)cc2)C[C@H](c2nc(C3CC3)no2)C1	cell-free assay, competition with immobilised ligand	1 µM	91
CN(C)c1nccc(-c2cnc3ncccn23)n1	binding, competition with immobilised ligand	1 µM	81
C[C@H](c1cccc(C#N)c1)n1cc(Cl)cc(C(N)=O)c1=N	cell-free assay, competition with immobilised ligand	1 µM	75
COc1cc2ncnc(Nc3ccc(F)c(Cl)c3)c2cc1OCCCN1CCOCC1	cell-free assay, competition with immobilised ligand	0.1 µM	100
Cc1cnn2ncc(-c3ccnc(N(C)C)n3)c2c1	binding	1 µM	82
CCN(CC)CCNC(=O)c1c(C)[nH]c(/C=C2\C(=O)Nc3ccc(F)cc32)c1C	cell-free assay, competition with immobilised ligand	0.1 µM	51
c1cncc(-c2cccc(Nc3nccc(NC4CCCCC4)n3)c2)c1	binding, competition with immobilised ligand	10 µM	79
CN1CC[C@H](c2c(O)cc(O)c3c(=O)cc(-c4ccccc4Cl)oc23)[C@H](O)C1	cell-free assay, competition with immobilised ligand	10 µM	92
O=C1CCc2cc(Nc3cc(OC4CCOCC4)c([N+](=O)[O-])cc3Cl)ccc2N1	cell-free assay, competition with immobilised ligand	1 µM	72
